{"source": "ChEMBL document CHEMBL1147115", "about": "(2007)", "key": {"Klebsiella pneumoniae [1]": {"system": "Klebsiella pneumoniae", "experiment": "Antimicrobial activity against ESBL producing Klebsiella pneumoniae 264 isolate infected thigh infection model ICR mouse", "type": "functional, Thigh muscle", "how_it_was_run": "(§1)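 Female ICR mice (~25 g) were made neutropenic with cyclophosphamide ip (150 and 100 mg/kg, days −4 and −1) and renally impaired with uranyl nitrate 5 mg/kg ip (day −3). Each thigh got 0.1 ml of 10^5 CFU/ml (or 10^7 for high inoculum) im 2 h pre-therapy. Human-simulated regimens were given sc, three mice per group, for 24 h. Efficacy was the log10 CFU/thigh change versus 0-h controls.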"}, "Escherichia coli [2]": {"system": "Escherichia coli", "experiment": "Antimicrobial activity against ESBL producing Escherichia coli 311 isolate infected thigh infection model ICR mouse", "type": "functional, Thigh muscle", "how_it_was_run": "as §1"}, "Klebsiella pneumoniae [3]": {"system": "Klebsiella pneumoniae", "experiment": "Antimicrobial activity against ESBL producing Klebsiella pneumoniae 263 isolate infected thigh infection model ICR mouse", "type": "functional, Thigh muscle", "how_it_was_run": "as §1"}, "Escherichia coli [4]": {"system": "Escherichia coli", "experiment": "Antimicrobial activity against Escherichia coli 120 isolate infected thigh infection model ICR mouse", "type": "functional, Thigh muscle", "how_it_was_run": "as §1"}, "Klebsiella pneumoniae [5]": {"system": "Klebsiella pneumoniae", "experiment": "Antimicrobial activity against ESBL producing Klebsiella pneumoniae 270 isolate infected thigh infection model ICR mouse", "type": "functional, Thigh muscle", "how_it_was_run": "as §1"}, "Klebsiella pneumoniae [6]": {"system": "Klebsiella pneumoniae", "experiment": "Activity against ESBL producing Klebsiella pneumonia 262 isolate at up to 4 ug/ml", "type": "functional"}, "Klebsiella pneumoniae [7]": {"system": "Klebsiella pneumoniae", "experiment": "Antimicrobial activity against ESBL producing Klebsiella pneumoniae 270 isolate", "type": "functional"}, "Escherichia coli [8]": {"system": "Escherichia coli", "experiment": "Antimicrobial activity against ESBL producing Escherichia coli 133 isolate", "type": "functional"}, "Escherichia coli [9]": {"system": "Escherichia coli", "experiment": "Antimicrobial activity against ESBL producing Escherichia coli 322 isolate infected thigh infection model ICR mouse", "type": "functional, Thigh muscle", "how_it_was_run": "as §1"}, "Klebsiella pneumoniae [10]": {"system": "Klebsiella pneumoniae", "experiment": "Antimicrobial activity against ESBL producing Klebsiella pneumoniae 255 isolate", "type": "functional"}, "Klebsiella pneumoniae [11]": {"system": "Klebsiella pneumoniae", "experiment": "Antimicrobial activity against ESBL producing Klebsiella pneumoniae 256 isolate", "type": "functional"}, "Klebsiella pneumoniae [12]": {"system": "Klebsiella pneumoniae", "experiment": "Antimicrobial activity against ESBL producing Klebsiella pneumoniae 260 isolate infected thigh infection model ICR mouse", "type": "functional, Thigh muscle", "how_it_was_run": "as §1"}, "Klebsiella pneumoniae [13]": {"system": "Klebsiella pneumoniae", "experiment": "Antimicrobial activity against ESBL producing Klebsiella pneumoniae 254 isolate", "type": "functional"}, "Escherichia coli [14]": {"system": "Escherichia coli", "experiment": "Antimicrobial activity against Escherichia coli ATCC 25922 isolate infected thigh infection model ICR mouse", "type": "functional, Thigh muscle", "how_it_was_run": "as §1"}, "Escherichia coli [15]": {"system": "Escherichia coli", "experiment": "Antimicrobial activity against ESBL producing Escherichia coli 310 isolate infected thigh infection model ICR mouse", "type": "functional, Thigh muscle", "how_it_was_run": "as §1"}, "Klebsiella pneumoniae [16]": {"system": "Klebsiella pneumoniae", "experiment": "Antimicrobial activity against ESBL producing Klebsiella pneumoniae 262 isolate", "type": "functional"}, "Klebsiella pneumoniae [17]": {"system": "Klebsiella pneumoniae", "experiment": "Antimicrobial activity against ESBL producing Klebsiella pneumoniae 230 isolate infected thigh infection model ICR mouse", "type": "functional, Thigh muscle", "how_it_was_run": "as §1"}, "Escherichia coli [18]": {"system": "Escherichia coli", "experiment": "Antimicrobial activity against ESBL producing Escherichia coli 318 isolate infected thigh infection model ICR mouse", "type": "functional, Thigh muscle", "how_it_was_run": "as §1"}, "Klebsiella pneumoniae [19]": {"system": "Klebsiella pneumoniae", "experiment": "Antimicrobial activity against ESBL producing Klebsiella pneumoniae 266 isolate", "type": "functional"}, "Escherichia coli [20]": {"system": "Escherichia coli", "experiment": "Antimicrobial activity against ESBL producing Escherichia coli 312 isolate", "type": "functional"}, "Escherichia coli [21]": {"system": "Escherichia coli", "experiment": "Antimicrobial activity against ESBL producing Escherichia coli 320 isolate infected thigh infection model ICR mouse", "type": "functional, Thigh muscle", "how_it_was_run": "as §1"}, "Klebsiella pneumoniae [22]": {"system": "Klebsiella pneumoniae", "experiment": "Antimicrobial activity against ESBL producing Klebsiella pneumoniae 261 isolate", "type": "functional"}, "Escherichia coli [23]": {"system": "Escherichia coli", "experiment": "Antimicrobial activity against ESBL producing Escherichia coli 243 isolate", "type": "functional"}, "Klebsiella pneumoniae [24]": {"system": "Klebsiella pneumoniae", "experiment": "Antimicrobial activity against ESBL producing Klebsiella pneumoniae 268 isolate infected thigh infection model ICR mouse", "type": "functional, Thigh muscle", "how_it_was_run": "as §1"}, "Klebsiella pneumoniae [25]": {"system": "Klebsiella pneumoniae", "experiment": "Antimicrobial activity against ESBL producing Klebsiella pneumoniae 257 isolate", "type": "functional"}, "Klebsiella pneumoniae [26]": {"system": "Klebsiella pneumoniae", "experiment": "Antimicrobial activity against ESBL producing Klebsiella pneumoniae 258 isolate infected thigh infection model ICR mouse", "type": "functional, Thigh muscle", "how_it_was_run": "as §1"}, "Klebsiella pneumoniae [27]": {"system": "Klebsiella pneumoniae", "experiment": "Antimicrobial activity against ESBL producing Klebsiella pneumoniae 101 isolate infected thigh infection model ICR mouse", "type": "functional, Thigh muscle", "how_it_was_run": "as §1"}, "Klebsiella pneumoniae [28]": {"system": "Klebsiella pneumoniae", "experiment": "Antimicrobial activity against ESBL producing Klebsiella pneumoniae 259 isolate", "type": "functional"}, "Escherichia coli [29]": {"system": "Escherichia coli", "experiment": "Antimicrobial activity against ESBL producing Escherichia coli 315 isolate", "type": "functional"}, "Klebsiella pneumoniae [30]": {"system": "Klebsiella pneumoniae", "experiment": "Antimicrobial activity against ESBL producing Klebsiella pneumoniae 254 isolate infected thigh infection model ICR mouse", "type": "functional, Thigh muscle", "how_it_was_run": "as §1"}, "Escherichia coli [31]": {"system": "Escherichia coli", "experiment": "Antimicrobial activity against ESBL producing Escherichia coli 133 isolate infected thigh infection model ICR mouse", "type": "functional, Thigh muscle", "how_it_was_run": "as §1"}, "Klebsiella pneumoniae [32]": {"system": "Klebsiella pneumoniae", "experiment": "Antimicrobial activity against ESBL producing Klebsiella pneumoniae 258 isolate", "type": "functional"}, "Klebsiella pneumoniae [33]": {"system": "Klebsiella pneumoniae", "experiment": "Antimicrobial activity against ESBL producing Klebsiella pneumoniae 265 isolate", "type": "functional"}, "Klebsiella pneumoniae [34]": {"system": "Klebsiella pneumoniae", "experiment": "Bacteriostasis activity against ESBL producing Klebsiella pneumonia 262 isolate at up to 1.5 ug/ml", "type": "functional"}}}
{"smiles": "C[C@@H](O)[C@H]1C(=O)N2C(C(=O)O)=C(S[C@@H]3CN[C@H](C(=O)Nc4cccc(C(=O)O)c4)C3)[C@H](C)[C@H]12", "values": [{"measurement": "fT>MIC", "setting": "Klebsiella pneumoniae [1]", "value": 10, "unit": "%"}, {"measurement": "fT>MIC", "setting": "Escherichia coli [2]", "value": 10, "unit": "%"}, {"measurement": "fT>MIC", "setting": "Klebsiella pneumoniae [3]", "value": 0, "unit": "%"}, {"measurement": "fT>MIC", "setting": "Escherichia coli [4]", "value": 77, "unit": "%"}, {"measurement": "fT>MIC", "setting": "Klebsiella pneumoniae [5]", "value": 40, "unit": "%"}, {"measurement": "MIC", "setting": "Klebsiella pneumoniae [6]", "value": 4, "unit": "µg/mL"}, {"measurement": "MIC", "setting": "Klebsiella pneumoniae [7]", "value": 0.5, "unit": "µg/mL"}, {"measurement": "MIC", "setting": "Escherichia coli [8]", "value": 1.5, "unit": "µg/mL"}, {"measurement": "fT>MIC", "setting": "Escherichia coli [9]", "value": 90, "unit": "%"}, {"measurement": "MIC", "setting": "Klebsiella pneumoniae [10]", "value": 2, "unit": "µg/mL"}, {"measurement": "MIC", "setting": "Klebsiella pneumoniae [11]", "value": 32, "unit": "µg/mL"}, {"measurement": "fT>MIC", "setting": "Klebsiella pneumoniae [12]", "value": 30, "unit": "%"}, {"measurement": "MIC", "setting": "Klebsiella pneumoniae [13]", "value": 16, "unit": "µg/mL"}, {"measurement": "fT>MIC", "setting": "Escherichia coli [14]", "value": 93, "unit": "%"}, {"measurement": "fT>MIC", "setting": "Escherichia coli [15]", "value": 67, "unit": "%"}, {"measurement": "MIC", "setting": "Klebsiella pneumoniae [16]", "value": 64, "unit": "µg/mL"}, {"measurement": "fT>MIC", "setting": "Klebsiella pneumoniae [17]", "value": 60, "unit": "%"}, {"measurement": "fT>MIC", "setting": "Escherichia coli [18]", "value": 90, "unit": "%"}, {"measurement": "MIC", "setting": "Klebsiella pneumoniae [19]", "value": 8, "unit": "µg/mL"}, {"measurement": "MIC", "setting": "Escherichia coli [20]", "value": 0.19, "unit": "µg/mL"}, {"measurement": "fT>MIC", "setting": "Escherichia coli [21]", "value": 40, "unit": "%"}, {"measurement": "MIC", "setting": "Klebsiella pneumoniae [22]", "value": 128, "unit": "µg/mL"}, {"measurement": "MIC", "setting": "Escherichia coli [23]", "value": 0.064, "unit": "µg/mL"}, {"measurement": "fT>MIC", "setting": "Klebsiella pneumoniae [24]", "value": 47, "unit": "%"}, {"measurement": "MIC", "setting": "Klebsiella pneumoniae [25]", "value": 16, "unit": "µg/mL"}, {"measurement": "fT>MIC", "setting": "Klebsiella pneumoniae [26]", "value": 0, "unit": "%"}, {"measurement": "fT>MIC", "setting": "Klebsiella pneumoniae [27]", "value": 60, "unit": "%"}, {"measurement": "MIC", "setting": "Klebsiella pneumoniae [28]", "value": 16, "unit": "µg/mL"}, {"measurement": "MIC", "setting": "Escherichia coli [29]", "value": 0.032, "unit": "µg/mL"}, {"measurement": "fT>MIC", "setting": "Klebsiella pneumoniae [30]", "value": 0, "unit": "%"}, {"measurement": "fT>MIC", "setting": "Escherichia coli [31]", "value": 23, "unit": "%"}, {"measurement": "MIC", "setting": "Klebsiella pneumoniae [32]", "value": 16, "unit": "µg/mL"}, {"measurement": "MIC", "setting": "Klebsiella pneumoniae [33]", "value": 0.5, "unit": "µg/mL"}, {"measurement": "MIC", "setting": "Klebsiella pneumoniae [34]", "value": 1.5, "unit": "µg/mL"}]}
